# Screening results (PubChem)
# Most compounds without a hit are left out; they make up all but 3.5% or so of the library.
# ABHD4 inh: inhibits mouse alpha/beta hydrolase domain 4. Q8VD66. purified mABHD4, FP-Rh probe fluorescence polarization. inhibition, % at 8.92 µM. hit rate 0.54% among 370,000;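 active means inhibition exceeding the mean over every tested compound plus 3 SD, cut at about 30% in these data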;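 further: 0% = plate median of compound wells and 100% = S159A mutant with DMSO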
#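 Assay system: mouse ABHD4 enzyme, wild type / Also added: fluorescent activity-based probe FP-Rh / Doses: single nominal dose of 8.92 µM, 0.89% DMSO final / Timing: 45 min compound pre-incubation plus 60 min probe step, 25 °C / Signal: FP readout, ex 525 nm / em 598 nm / Control set: S159A mutant/DMSO as 100%, compound-well median as 0%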
# HTRA1 inhibitor: blocks human HTRA1 serine peptidase; Q92743; recombinant HTRA1, FP-rhodamine activity-based probe, fluorescence polarization; inhibition, % at 5.96 µM; hit rate 0.5% among 340,000; AID 504803; in the data active means inhibition above about 36%;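 further: 0% = enzyme with DMSO and 100% = wells lacking enzyme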
# Target sequence (Q92743 whole entry, looked up): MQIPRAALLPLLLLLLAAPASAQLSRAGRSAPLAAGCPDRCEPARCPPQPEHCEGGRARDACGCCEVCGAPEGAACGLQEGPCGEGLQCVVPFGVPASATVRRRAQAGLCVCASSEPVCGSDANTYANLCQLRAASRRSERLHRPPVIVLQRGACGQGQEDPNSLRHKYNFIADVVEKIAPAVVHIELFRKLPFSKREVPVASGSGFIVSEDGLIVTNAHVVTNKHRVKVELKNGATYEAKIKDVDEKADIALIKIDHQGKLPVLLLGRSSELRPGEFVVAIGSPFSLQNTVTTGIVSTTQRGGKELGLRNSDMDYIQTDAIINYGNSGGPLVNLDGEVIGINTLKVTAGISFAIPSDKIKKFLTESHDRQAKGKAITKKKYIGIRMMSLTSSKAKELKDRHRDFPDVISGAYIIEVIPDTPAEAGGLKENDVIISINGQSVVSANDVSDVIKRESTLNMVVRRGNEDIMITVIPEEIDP
# SIAE primary: inhibitors of human sialic acid acetylesterase SIAE. Q9HAT2. SIAE FP-Rh probe binding, fluorescence polarization. inhibition, % at 9.66 µM. hit rate 0.69% among 370,000. AID 1053197;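 active means inhibition above a cutoff: mean of compounds within the control limits plus 3 SD of those, cut at about 17% in these data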;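 further: 0% = plate median of compound wells and 100% = probe without SIAE protein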
# TCR CD3 inh: inhibitors of human TCR-CD3 interaction. TAMRA-labeled TCR probe fluorescence, biochemical. AID 651800. inhibition, % at 9.4 µM. hit rate 0.37% among 360,000; in the data active means inhibition above about 19%;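 further: recombinant mutant TCR 2C K166C tagged with TAMRA read by polarization; 0% = receptor in buffer alone and 100% = receptor with positive control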
# rCAG RNA binder: binds r(CAG) RNA repeats. hit rate 1.3% among 370,000. r(CAG) RNA repeat, TO-PRO-1 dye displacement fluorescence. inhibition, % at 3 µM;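 active means inhibition above the plate cutoff, the mean of all test compounds on that plate plus 3 SD, cut at about 35% in these data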;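 further: 0% = DMSO alone and 100% = 100 µM mitoxantrone as full dye displacement; higher means more dye released from RNA so lower well fluorescence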
# PRMT1 FP inh: inhibitors of human PRMT1. Q99873. recombinant PRMT1, activity-based probe fluorescence polarization. inhibition, % at 2.79 µM. hit rate 1.3% among 370,000;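 active means inhibition above about 21% made by adding two undisclosed values, limit read from the data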
# PRMT1 inh conf: PRMT1 (human) inhibition, FP confirmation. shares compounds with PRMT1 FP inh. recombinant His-PRMT1, activity-based probe fluorescence polarization. inhibition, % at 2.79 µM. hit rate 42% among 3,300;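 active means mean inhibition across replicates above the hit cutoff derived for the earlier primary screen, cut at about 22% in these data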
# * hit, by the source's call; · = no result given.
SMILES,ABHD4 inh,HTRA1 inhibitor,SIAE primary,TCR CD3 inh,rCAG RNA binder,PRMT1 FP inh,PRMT1 inh conf
Nc1nnc(SC2CC(=O)N(c3ccccc3)C2=O)s1 (stereo not drawn),5.5,-0.8,2.2,-5.6,1.1,74.6*,72.7*
O=C(CC(SCCO)c1ccc2c(c1)OCO2)c1cccs1 (stereo not drawn),-8.9,-9.4,-3.1,2.1,-3.6,29.9*,31.8*
COCCCNC(=O)c1cc2cc(Br)ccc2oc1=O,3.0,-3.2,4.4,-0.1,-0.4,1.9,·
CCCOc1ccc(CNC(=O)c2ccc3c(c2)N(CC)CCS3)cc1,7.8,-7.5,7.8,-2.6,11.9,27.5*,4.8
Cc1ccc(Cn2cc(CN3[C@@H](CC(C)C)COc4cccc(F)c4S3(=O)=O)nn2)cc1,-4.1,·,-2.7,·,4.1,3.6,·
C/C(=N\N1C(=O)CSC1=S)c1ccc(Br)cc1,-4.8,-4.5,1.2,5.2,10.6,31.4*,31.6*
C=CCNc1nnc(SC2CC(=O)N(c3ccc(OCCC)cc3)C2=O)s1 (stereo not drawn),-3.0,-0.9,4.2,3.3,2.2,67.2*,66.2*
Cc1ccc(/C=C/C(=O)N2CCN(c3ncccn3)CC2)o1,-2.8,-0.4,-0.7,6.0,6.7,50.5*,36.2*
COc1ccc(OC)c(CN2C(=O)CN(S(C)(=O)=O)CC2(C)c2nnnn2C2CCCC2)c1 (stereo not drawn),4.4,·,-5.3,·,5.3,1.0,·
CCCCCNC(=O)C(c1cccc2ccccc12)n1c(=O)c(-c2ccco2)nc2ccccc21 (stereo not drawn),-8.5,·,-12.8,-12.2,30.1,31.8*,14.0
Cc1cccc2sc(=S)[nH]c12,-7.9,·,11.7,-1.0,2.4,27.8*,15.9
O=C(CSC1=NCCN1)C1COc2ccccc2O1 (stereo not drawn),-0.4,-6.8,0.4,11.9,3.1,33.9*,42.1*
CCOC(=O)N(C)OC(=O)Nc1ccc(Cl)c(Cl)c1,-6.0,-17.8,-6.8,-4.8,1.3,35.3*,35.9*
COc1ccccc1CNC(=O)COC(=O)c1ccco1,-9.7,4.4,-17.5,2.2,2.9,-1.9,·
CN(C)S(=O)(=O)c1cccc(C(=O)N/N=C\c2ccccc2)c1,2.6,·,1.3,·,0.4,0.4,·
O=C(CSC1CC(=O)N(CCc2ccccc2)C1=O)Nc1cccc(Cl)c1 (stereo not drawn),-26.5,-12.1,7.7,10.0,2.8,53.8*,53.7*
CCc1ccc(N2C(=O)CC(N3CCC(C(=O)OC)CC3)C2=O)cc1 (stereo not drawn),1.2,-0.6,-0.3,-7.4,-7.7,44.0*,-2.9
O=c1c([N+](=O)[O-])c(O)c2ccccc2n1Cc1ccccc1,-0.5,4.7,3.2,3.6,5.3,28.9*,6.5
CCCCCCCCNC(=O)C1CSCCS(=O)(=O)N1Cc1ccccc1 (stereo not drawn),-8.1,·,-5.0,·,-1.7,-2.4,·
CC(C)C1Cc2c(C#N)c(N)sc(=S)c2CO1 (stereo not drawn),7.6,5.6,0.5,-4.0,8.8,48.3*,10.4
COC(=O)C1CCN(C(=O)CN2CCC(C(=O)c3ccc(C)cc3)CC2)CC1,9.4,·,1.6,·,1.5,3.9,·
COc1ccc2c(c1)CN1CN(Cc3ccc(F)cc3)S(=O)(=O)CC21 (stereo not drawn),-12.1,·,-2.0,·,3.0,-1.2,·
CC(=O)Nc1ccc(NC(=O)CC2SC(=O)N(CC(=O)c3ccccc3)C2=O)cc1 (stereo not drawn),-1.2,-1.3,0.5,5.9,5.2,28.6*,19.7
NC(=O)CCC(NC(=O)c1ccc(Cl)cc1)C(=O)O (stereo not drawn),6.5,1.1,4.6,0.8,2.1,51.6*,-7.3
O=C(O)Cn1c(O)c(C2=c3ccccc3=NC2=O)sc1=O,8.4,4.0,5.3,2.6,12.2,27.4*,9.6
SMILES,ABHD4 inh,HTRA1 inhibitor,SIAE primary,TCR CD3 inh,rCAG RNA binder,PRMT1 FP inh,PRMT1 inh conf
COc1ccc(NC(=O)c2ccc(NC(=O)C(C)C)cc2)c([N+](=O)[O-])c1,-6.3,0.1,4.3,-4.0,-2.8,0.7,·
Cc1ccc(S(=O)(=O)N2CCCC2c2cccc3[nH]cc(C)c23)cc1 (stereo not drawn),1.0,·,-2.2,·,2.9,1.2,·
O=C(O)/C(=C\c1ccco1)NC(=O)c1cccc2ccccc12,8.8,-6.8,-0.1,-2.5,18.3,33.2*,6.9
CCn1c(=O)c([N+](=O)[O-])c(Cl)c2ccccc21,·,10.1,·,·,·,·,·
Cc1ccc(-n2c(SCC(=O)Nc3ccc4c(c3)OCCO4)nnc2-c2cnccn2)cc1,5.4,·,3.6,·,2.3,-3.8,·
Cc1ccc(C=Nc2ccccc2C(N)=O)o1,-3.6,8.3,-2.5,3.1,4.5,4.8,·
COc1ccc(CSc2nc3ccccc3[nH]2)cc1,-6.9,-11.0,11.9,1.1,3.7,1.4,·
COc1ccc(CCN(Cc2cccs2)S(=O)(=O)c2ccc(C)c(C)c2)cc1OC,-6.9,·,-5.4,·,7.0,2.6,·
CCn1nc(C)cc1-c1nnc(Sc2ncc([N+](=O)[O-])s2)n1C,2.1,8.0,1.6,0.2,1.0,54.8*,62.6*
CCOC(=O)C1CCN(C2CC(=O)N(c3ccc(OCC)cc3)C2=O)CC1 (stereo not drawn),3.6,2.4,-1.7,-1.9,-5.6,45.4*,-6.2
OC(c1ccccc1)(c1ccccc1)C1CCN(CCCNc2ccc(Cl)cc2Cl)CC1,16.1,·,0.3,·,2.2,1.4,·
COc1ccc(NC(=O)NS(=O)(=O)c2ccc(C)cc2)cn1,11.2,2.3,1.9,-4.1,-299.4,104.5*,9.8
O=S(=O)(c1ccccc1F)N1CCN(Cc2cc3c(cc2O)OCO3)CC1,5.8,6.0,5.2,0.5,2.3,25.2*,12.0
CCCCCC(=O)Nc1cc(S(=O)(=O)N2CCCCC2)ccc1N1CCCCC1,-11.2,-33.8,2.8,-5.9,2.0,3.2,·
CC(C(=O)OCC(=O)c1ccc([N+](=O)[O-])cc1)N1C(=O)C2C3C=CC(C3)C2C1=O (stereo not drawn),-7.1,11.4,0.9,-7.7,2.9,27.7*,4.0
CC1(C(=O)NS(=O)(=O)c2ccccc2)CCN1C(=O)C1(c2ccc(Cl)cc2)CCC1 (stereo not drawn),1.0,·,-1.4,-5.4,27.1,4.6,·
CCOc1ccc(/C=C/C2=Cc3c(sc(NC(=O)CSc4n[nH]c(N)n4)c3C#N)C(C)(C)C2)cc1,-26.6,-42.7,-14.0,-2.5,43.2*,33.1*,9.1
Cc1ccc2nc(N/C(=N/S(=O)(=O)c3ccc(F)cc3)c3ccccc3)sc2c1,-13.8,-5.9,0.9,-4.8,27.1,-1.4,·
